ChEMBL document CHEMBL1914395, “Design, synthesis, and biological evaluation of callophycin A and analogues as potential chemopreventive and anticancer agents” (Bioorg Med Chem, 2011)

Experiments:
[1] = target: NAD(P)H dehydrogenase [quinone] 1 (Mus musculus) (UniProt Q64669); experiment: Induction of quinone reductase 1 activity in mouse Hepa-1c1c7 cells assessed as cell survival at 50 uM by MTT assay relative to control; format: cell-based
[2] = target: T1, Nitric oxide synthase, inducible (Mus musculus) (UniProt P29477); experiment: Inhibition of iNOS-mediated nitric oxide production in LPS-stimulated mouse RAW 264.7 cells assessed as cell survival at 50 uM pretreated 15 mins before LPS challenge measured after 20 hrs relative to control; format: cell-based
T1 sequence (whole entry): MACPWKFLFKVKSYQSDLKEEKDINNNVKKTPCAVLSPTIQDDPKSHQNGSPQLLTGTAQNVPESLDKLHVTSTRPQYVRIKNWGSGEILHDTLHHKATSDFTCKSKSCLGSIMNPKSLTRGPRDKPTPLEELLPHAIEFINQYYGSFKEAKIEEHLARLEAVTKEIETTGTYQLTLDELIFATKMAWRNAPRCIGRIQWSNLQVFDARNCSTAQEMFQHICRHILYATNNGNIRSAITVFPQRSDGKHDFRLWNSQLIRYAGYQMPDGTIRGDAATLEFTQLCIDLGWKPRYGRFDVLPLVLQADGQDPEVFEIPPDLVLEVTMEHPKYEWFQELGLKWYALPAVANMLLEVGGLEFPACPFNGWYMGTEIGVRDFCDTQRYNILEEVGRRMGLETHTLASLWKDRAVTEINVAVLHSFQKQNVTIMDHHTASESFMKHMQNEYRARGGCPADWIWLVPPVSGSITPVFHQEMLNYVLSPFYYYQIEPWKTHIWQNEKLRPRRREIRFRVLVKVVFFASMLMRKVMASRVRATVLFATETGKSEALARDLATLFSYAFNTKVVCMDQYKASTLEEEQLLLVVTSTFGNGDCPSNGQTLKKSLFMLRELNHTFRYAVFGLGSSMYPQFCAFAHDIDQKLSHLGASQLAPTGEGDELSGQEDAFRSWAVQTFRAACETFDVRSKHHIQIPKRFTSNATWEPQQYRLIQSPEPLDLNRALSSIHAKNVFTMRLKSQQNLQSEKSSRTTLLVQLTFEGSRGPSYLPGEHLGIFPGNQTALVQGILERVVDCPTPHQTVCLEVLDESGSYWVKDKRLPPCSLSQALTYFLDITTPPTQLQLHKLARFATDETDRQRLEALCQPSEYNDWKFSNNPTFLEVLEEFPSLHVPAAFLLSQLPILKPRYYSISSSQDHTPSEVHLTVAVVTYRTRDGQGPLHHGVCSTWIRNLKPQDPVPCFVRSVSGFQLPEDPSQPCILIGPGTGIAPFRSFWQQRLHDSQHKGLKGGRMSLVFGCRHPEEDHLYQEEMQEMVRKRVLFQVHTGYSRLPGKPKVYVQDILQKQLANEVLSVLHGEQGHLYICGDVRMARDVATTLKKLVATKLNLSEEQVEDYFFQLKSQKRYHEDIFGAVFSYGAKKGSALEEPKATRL
How it was run: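 RAW 264.7 cells were incubated at 37°C, 5% CO2 for 24 h. They were then exposed to compound for 15 min before LPS (1 μg/mL) was added for 20 h. Cytotoxicity was measured by SRB staining under the same conditions. Survival is expressed as % relative to vehicle-treated controls at 50 μM.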

[3] = target: T1, Nitric oxide synthase, inducible (Mus musculus); experiment: Inhibition of iNOS-mediated nitric oxide production in LPS-stimulated mouse RAW 264.7 cells at 50 uM pretreated 15 mins before LPS challenge measured after 20 hrs relative to control; format: cell-based
How it was run: (§1)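 RAW 264.7 cells cultured 24 h at 37°C, then given serially diluted compounds for 15 min before LPS (1 μg/mL) for 20 h. Nitrite in the medium measured with Griess reagent at 540 nm against a sodium nitrite standard curve. Cytotoxicity checked by SRB under the same conditions.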

Aromatase = target: T2, Aromatase (Homo sapiens, UniProt P11511); experiment: Inhibition of aromatase at 50 uM after 10 mins preincubation by plate reader relative to control
T2 sequence (P11511 whole entry): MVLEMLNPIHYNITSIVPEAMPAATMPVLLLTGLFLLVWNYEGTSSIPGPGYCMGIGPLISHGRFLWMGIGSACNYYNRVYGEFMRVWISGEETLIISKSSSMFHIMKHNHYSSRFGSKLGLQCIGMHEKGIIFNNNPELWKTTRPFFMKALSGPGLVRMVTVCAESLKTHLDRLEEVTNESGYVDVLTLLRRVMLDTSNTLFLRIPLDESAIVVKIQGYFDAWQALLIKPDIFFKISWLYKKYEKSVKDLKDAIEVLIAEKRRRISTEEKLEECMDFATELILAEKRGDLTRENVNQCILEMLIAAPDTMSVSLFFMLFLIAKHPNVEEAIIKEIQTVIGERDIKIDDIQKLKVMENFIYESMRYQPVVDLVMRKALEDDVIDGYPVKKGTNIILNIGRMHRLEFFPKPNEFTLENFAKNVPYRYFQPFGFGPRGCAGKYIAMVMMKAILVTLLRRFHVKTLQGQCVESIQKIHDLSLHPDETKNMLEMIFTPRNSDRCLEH
How it was run: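 CYP19 enzyme. Compound pre-incubated 10 min with an NADPH-regenerating system (NADP+, glucose 6-phosphate, G6PDH, MgCl2, albumin) in 50 mM potassium phosphate pH 7.4. Enzyme and 0.4 μM dibenzylfluorescein substrate then added, 30 min at 37 °C. Quenched with 2 N NaOH and incubated a further 2 h at 37 °C. Fluorescence read at ex 485/em 530 nm. Compound tested at 50 μM.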

HEK293 [4] = experiment: Inhibition of TNF-alpha-induced NFkappaB activation in human HEK293 cells at 50 uM after 6 hrs by luciferase assay relative to control; format: cell-based
How it was run: (§2)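 Cells incubated 6 h with TNFα plus test compound, then luciferase activity measured. Results expressed as percent of TNFα-treated control. Screening concentration 50 μM.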

[5] = target: NAD(P)H dehydrogenase [quinone] 1 (Mus musculus) (UniProt Q64669); experiment: Induction of quinone reductase 1 activity in mouse Hepa-1c1c7 cells at 50 uM by MTT assay relative to untreated control; format: cell-based
How it was run: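 Hepa 1c1c7 murine hepatoma cells treated with compound at 50 μM. QR1 measured by NADPH-dependent, menadiol-mediated reduction of MTT to formazan. Protein measured by crystal violet staining of identical plates. Specific activity is nmol formazan per mg protein per min. Induction ratio is treated versus DMSO-treated control.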

HEK293 [6] = experiment: Inhibition of TNF-alpha-induced NFkappaB activation in human HEK293 cells assessed as cell survival at 50 uM after 6 hrs by luciferase assay relative to control; format: cell-based
[7] = target: NAD(P)H dehydrogenase [quinone] 1 (Mus musculus) (UniProt Q64669); experiment: Induction of quinone reductase 1 in mouse Hepa 1c1c7 cells assessed as concentration of compound required to double enzyme activity by MTT assay; format: cell-based
How it was run: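 Dose-response in Hepa 1c1c7 cells, run for substances with induction ratio >2 at 50 μM. QR1 activity measured as menadiol-mediated, NADPH-dependent MTT reduction to formazan, normalised to crystal violet protein content. CD is the concentration that doubles specific activity relative to DMSO control.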

[8] = Inhibition of TNF-alpha-induced NFkappaB activation in human HEK293 cells after 6 hrs by luciferase assay; format: cell-based; conditions: HEK293, 6 h; how it was run: as §2
MCF7 = experiment: Antiproliferative activity against human MCF7 cells assessed as survival at 50 uM after 72 hrs by SRB assay relative to control; format: functional; conditions: MCF7, 72 h, read-out: Survival
How it was run: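 MCF7 cells (1 × 10^4 per well) were plated onto compound and kept at 37°C, 5% CO2 for 72 h. Cells were fixed in 10% TCA for 30 min and stained with 0.4% SRB in 1% acetic acid for 30 min. Bound dye was dissolved in 10 mM Tris (pH 10.0) and read at 515 nm. Survival is given as % of DMSO-treated controls, screened at 50 μM.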

[9] = target: T3, Nitric oxide synthase, inducible (Mus musculus, UniProt P29477); experiment: Inhibition of iNOS-mediated nitric oxide production in LPS-stimulated mouse RAW 264.7 cells pretreated 15 mins before LPS challenge measured after 20 hrs relative to control; format: cell-based; how it was run: as §1
T3 sequence (P29477 whole entry): T1 sequence (whole entry)

Sequence of NAD(P)H dehydrogenase [quinone] 1 (Mus musculus) (Q64669 whole entry): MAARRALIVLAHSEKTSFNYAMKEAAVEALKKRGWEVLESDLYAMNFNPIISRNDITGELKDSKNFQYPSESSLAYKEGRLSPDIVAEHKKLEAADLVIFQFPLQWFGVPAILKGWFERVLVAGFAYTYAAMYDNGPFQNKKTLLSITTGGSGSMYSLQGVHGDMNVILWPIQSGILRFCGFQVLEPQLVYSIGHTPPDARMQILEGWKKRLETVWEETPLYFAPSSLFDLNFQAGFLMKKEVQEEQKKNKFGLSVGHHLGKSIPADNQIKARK

Row | SMILES | Survival [1] | Survival [2] | inhibition [3] | inhibition at 50 µM (Aromatase) | inhibition (HEK293 [4]) | Ratio [5] | Survival (HEK293 [6]) | CD [7] | IC50 [8] | viability at 50 µM (MCF7) | IC50 [9]
1 | C#CCN1Cc2[nH]c3ccccc3c2C[C@@H]1C(=O)OC | 77.2% | 114% | 41.1% | 31.7% | 43.6% | 2 | 227% | 50 µM | – | – | –
2 | Cc1ccc(S(=O)(=O)N[C@@H](Cc2ccccc2)C(=O)CCl)cc1 [TPCK] | – | – | – | – | – | – | – | – | 4.9 µM | – | –
3 | COC(=O)[C@H]1Cc2c([nH]c3ccccc23)CN1 | 115% | 116% | 7.2% | 14.3% | 58.4% | 1.1 | 60.3% | – | 22.1 µM | – | –
4 | C=CCOC(=O)N1Cc2[nH]c3ccccc3c2C[C@H]1C(=O)O | 82.9% | 135% | -6.3% | 38.4% | 35.6% | 2.4 | 109% | 26.5 µM | – | – | –
5 | O=C(O)[C@@H]1Cc2c([nH]c3ccccc23)CN1CC1CC1 | 90.7% | 135% | -7% | 30.2% | 33.7% | 2.4 | 234% | 27.6 µM | – | 108% | –
6 | COC(=O)[C@H]1Cc2c([nH]c3ccccc23)CN1Cc1ccc(OCc2ccccc2)cc1 | 85.4% | 86.8% | 75.9% | 27.3% | 40.5% | 1.4 | 91% | – | – | 96.7% | 29.4 µM
7 | COC(=O)[C@@H]1Cc2c([nH]c3ccccc23)CN1Cc1ccc(OCc2ccccc2)cc1 | 72.8% | 93.9% | 58% | 28% | 24.7% | 1.8 | 99.7% | – | – | – | 39.2 µM
8 | C#CCN1Cc2[nH]c3ccccc3c2C[C@H]1C(=O)O | 91.9% | 126% | 7% | 30.5% | 50.2% | 2.2 | 228% | 18.7 µM | – | 112% | –
9 | C=CCOC(=O)N1Cc2[nH]c3ccccc3c2C[C@@H]1C(=O)OC | 77.3% | 91.6% | 57.1% | 35.1% | 50.7% | 2.8 | 97.6% | 15.9 µM | – | 69.5% | 27.7 µM
10 | COC(=O)[C@H]1Cc2c([nH]c3ccccc23)CN1Cc1ccc(O)cc1 | 98.6% | 87.3% | 63.7% | 38.7% | 33.5% | 1.8 | 122% | – | – | 100% | 37.5 µM
11 | O=C(O)[C@@H]1Cc2c([nH]c3ccccc23)CN1S(=O)(=O)c1ccc(Br)cc1 | 97.8% | 80.6% | 50% | 23.2% | 55.4% | 1.3 | 247% | – | – | 77% | 49.7 µM
12 | O=C(O)[C@H]1Cc2c([nH]c3ccccc23)CN1S(=O)(=O)c1ccc(Br)cc1 | 88.3% | 103% | 56.2% | 32.3% | 50.9% | 1.3 | 252% | – | – | 91.2% | 46.1 µM
13 | COC(=O)[C@@H]1Cc2c([nH]c3ccccc23)CN1S(=O)(=O)c1ccc(Br)cc1 | 36.4% | 89.2% | 70.6% | 36.7% | 32.8% | 0.2 | 186% | – | – | -2.1% | 23.1 µM
